# From ChEMBL document CHEMBL1124174, “Substituted benzamides. 1. Potential nondopaminergic antagonists of chemotherapy-induced nausea and emesis” (J Med Chem, 1988)
# Where “and” joins values, the source holds several entries; their conditions need not be identical. Equal entries are not always repeated.
# Experiments:
# [1] = molecular target: D(2) dopamine receptor (Canis lupus familiaris) (UniProt Q9GJU1); assay: In vivo antagonism activity against dopamine D2 receptor was measured as emesis in dog when administered subcutaneously; assay type: functional, organism-based
# D(2) dopamine receptor (Canis lupus familiaris), sequence (Q9GJU1 whole entry): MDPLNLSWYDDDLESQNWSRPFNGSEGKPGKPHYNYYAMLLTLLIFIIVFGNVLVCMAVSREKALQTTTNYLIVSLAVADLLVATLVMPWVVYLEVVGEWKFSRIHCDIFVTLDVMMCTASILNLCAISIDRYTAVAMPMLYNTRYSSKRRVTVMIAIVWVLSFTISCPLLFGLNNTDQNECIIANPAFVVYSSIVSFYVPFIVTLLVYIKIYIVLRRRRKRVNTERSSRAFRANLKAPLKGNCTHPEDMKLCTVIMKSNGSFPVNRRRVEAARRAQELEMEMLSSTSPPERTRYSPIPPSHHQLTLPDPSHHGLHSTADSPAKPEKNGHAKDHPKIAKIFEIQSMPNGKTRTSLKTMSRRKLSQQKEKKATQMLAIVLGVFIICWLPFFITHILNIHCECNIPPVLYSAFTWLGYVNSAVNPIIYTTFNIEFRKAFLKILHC
# Canis familiaris [2] = assay: In vivo antagonism of cisplatin-induced emesis in dog measured as emetic episodes, twice the dose of 1 mg/kg in 2 dogs; assay type: functional, Canis lupus familiaris
# In short: (§1)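 Nonfasted mature male or female beagles were dosed sc twice, 30 min before and 120 min after cisplatin (3 mg/kg iv; 3 mg/mL in warm 0.9% saline, used immediately). Emesis was observed up to 5 h; events within 2 min counted as one episode. Results were given as mean emetic episodes and % protection versus a dynamic control (historical and concurrent saline means pooled). t test versus saline.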
# Mustela putorius furo [3] = assay: In vivo antagonism of cisplatin-induced emesis in ferret measured as emetic episodes, twice the dose of 3 mg/kg and in 3 ferrets; assay type: functional
# In short: (§2)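 Nonfasted castrated male Fitch ferrets (1–1.5 kg) had jugular catheters implanted ≥48 h earlier under anesthesia. Compounds or saline were given iv twice, 5 min before and 90 min after cisplatin (12 mg/kg iv; 12 mg/mL in warm 0.9% saline). Emesis was observed up to 4 h; events within 1 min counted as one episode. Results were given as mean emetic episodes and % protection versus a pooled historical/concurrent control. t test versus saline.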
# D(2) dopamine receptor = D(2) dopamine receptor (Rattus norvegicus, UniProt P61169); assay: In vitro antagonistic activity against Dopamine receptor D2 was evaluated for the inhibition of [3H]spiperone binding
# D(2) dopamine receptor, sequence (P61169 whole entry): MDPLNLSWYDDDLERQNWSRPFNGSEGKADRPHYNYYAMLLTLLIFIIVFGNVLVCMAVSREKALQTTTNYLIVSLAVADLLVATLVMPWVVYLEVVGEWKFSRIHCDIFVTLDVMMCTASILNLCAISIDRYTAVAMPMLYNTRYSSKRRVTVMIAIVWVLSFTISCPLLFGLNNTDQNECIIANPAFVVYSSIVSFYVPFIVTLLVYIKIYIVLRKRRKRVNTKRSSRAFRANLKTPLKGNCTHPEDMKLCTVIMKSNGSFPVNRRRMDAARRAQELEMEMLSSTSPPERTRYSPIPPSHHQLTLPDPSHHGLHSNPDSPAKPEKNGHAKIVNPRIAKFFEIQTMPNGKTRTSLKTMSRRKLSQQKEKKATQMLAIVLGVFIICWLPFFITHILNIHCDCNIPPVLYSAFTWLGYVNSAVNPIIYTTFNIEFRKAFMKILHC
# In short: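 Rat striatal membranes were prepared by differential centrifugation in 50 mM Tris pH 7.4 at 4 °C. Membrane protein (10 mg) was incubated 15 min at 37 °C with 0.1 nM [3H]spiperone and varying competitor concentrations. Buffer: 50 mM Tris HCl pH 7.5, 0.1% ascorbic acid, pargyline, 120 mM NaCl, 5 mM KCl, 2 mM CaCl2, 1 mM MgCl2. (+)-Butaclamol defined nonspecific binding. Bound ligand was collected by filtration and scintillation counted. IC50 by log-logit regression.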
# Canis familiaris [4] = assay: In vivo antagonism of cisplatin-induced emesis in dog measured as percentage protection for twice the dose of 1 mg/kg in 2 dogs; assay type: functional, Canis lupus familiaris; in short: as §1
# [5] = molecular target: D(2) dopamine receptor (Rattus norvegicus) (UniProt P61169); assay: In vivo antagonistic activity against dopamine D2 receptor was measured as catalepsy in rat when administered subcutaneously; assay type: functional, organism-based
# D(2) dopamine receptor (Rattus norvegicus), sequence (P61169 whole entry): as above
# In short: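 Male Long Evans rats (275 g) received graded sc doses in dilute aqueous HCl (pH 4.5-5.5). They were observed 180 min for catalepsy, scored when the animal stayed stationary ≥15 s on a four-cork template.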
# [6] = molecular target: D(2) dopamine receptor (Rattus norvegicus) (UniProt P61169); assay: In vivo antagonism activity against D2 receptor was measured as stereotypy in rat when administered subcutaneously; assay type: functional, organism-based
# In short: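 Male Long Evans rats (275 g) were dosed sc in dilute aqueous HCl (pH 4.5-5.5) 30 min before apomorphine (1 mg/kg sc).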
# Mustela putorius furo [7] = assay: In vivo antagonism of cisplatin-induced emesis in ferret measured as percentage protection for twice the dose of 3 mg/kg and in 3 ferrets; assay type: functional; in short: as §2
# Mustela putorius furo [8] = assay: In vivo antagonism of cisplatin-induced emesis in ferret measured as emetic episodes, twice the dose of 1 mg/kg and in 3 ferrets; assay type: functional; in short: as §2
Compound,ED50 [1],Emetic episodes (Canis familiaris [2]),Emetic episodes (Mustela putorius furo [3]; 3 mg/kg),IC50 (D(2) dopamine receptor),Protection (Canis familiaris [4]),ED50 [5],ED50 [6],Protection (Mustela putorius furo [7]),Emetic episodes (Mustela putorius furo [3]),Emetic episodes (Mustela putorius furo [8]),Protection (Mustela putorius furo [8])
CCN(CC)CCNC(=O)c1cc(Cl)c(N)cc1OCCOC,> 3 mg/kg,1.5,1.7 and 5,> 1000 nM,88%,> 40 mg/kg,> 40 mg/kg,–,–,–,–
C=CCN1CCCC1CNC(=O)c1cc2nn[nH]c2cc1O (stereo not given),> 3 mg/kg,–,–,–,–,> 40 mg/kg,> 40 mg/kg,0%,8,–,–
CCN1CCCCCOc2cc(N)c(Cl)cc2C(=O)NCCC1,> 3 mg/kg,–,–,7.7 nM,–,> 40 mg/kg,10 mg/kg,67%,2.3,–,–
CCN(CC)CCNC(=O)c1cc(Cl)c(N)cc1OCc1cc(C)no1,> 3 mg/kg,–,–,> 1000 nM,–,> 40 mg/kg,> 40 mg/kg,72%,2,–,–
CCN(CC)CCNC(=O)c1cc(Cl)c(N)cc1OCC1OCCO1,> 3 mg/kg,–,–,> 1000 nM,–,> 40 mg/kg,> 40 mg/kg,67%,2.3,4,43%
C=CCN1CCCC1CNC(=O)c1cc2[nH]nnc2cc1OC (stereo not given) [ALIZAPRIDE],–,–,–,200 nM,–,–,–,–,–,–,–
CCN(CC)CCNC(=O)c1cc(Cl)c(N)cc1OCC1(C)CO1 (stereo not given),> 3 mg/kg,–,–,> 1000 nM,–,> 40 mg/kg,> 40 mg/kg,53%,3.3,–,–
CCN(CC)CCNC(=O)c1cc(Cl)c(N)cc1OC(C)C(C)O (stereo in doubt; 8g),> 3 mg/kg,–,–,–,–,> 40 mg/kg,> 40 mg/kg,–,–,–,–
CCN(CC)CCNC(=O)c1cc(Cl)c(N)cc1OCC1CCCO1 (stereo not given),> 3 mg/kg,–,–,> 1000 nM,–,> 40 mg/kg,> 40 mg/kg,54%,3.3,–,–
CCN(CC)CCN(C)C(=O)c1cc(Cl)c(N)cc1OC,> 3 mg/kg,–,–,> 1000 nM,–,> 40 mg/kg,> 40 mg/kg,0%,8.7,–,–
"CCN(CC)CCNC(=O)c1cc(Cl)c(N)cc1OC(C)C(C)O (stereo in doubt; 8g,h)",–,–,–,–,–,> 40 mg/kg,> 40 mg/kg,–,–,–,–
CCN(CC)CCNC(=O)c1cc(Cl)c(N)cc1OC[C@@H](C)O (stereo in doubt; 8e),> 3 mg/kg,–,–,–,–,> 40 mg/kg,> 40 mg/kg,–,–,–,–
C=CCN1CCCC1CNC(=O)c1cc2nn[nH]c2cc1OC(C)C(C)=O (stereo not given),> 3 mg/kg,–,–,> 1000 nM,–,> 40 mg/kg,> 40 mg/kg,21%,5.7,–,–
C=CCN1CCCC1CNC(=O)c1cc2[nH]nnc2cc1O (stereo not given),–,–,–,> 1000 nM,–,–,–,–,–,–,–
CCN(CC)CCNC(=O)c1cc(Cl)c(N)c2c(C)c(C)oc12,> 3 mg/kg,–,–,> 1000 nM,–,> 40 mg/kg,> 40 mg/kg,53%,3.3,–,–
CCN(CC)CCNC(=O)c1cc(Cl)c(N)cc1OCC(=O)c1cccs1,–,3,–,> 1000 nM,75%,> 40 mg/kg,> 40 mg/kg,95%,0.3,–,–
CCN(CC)CCC[S+]([O-])c1cc(Cl)c(N)cc1OC (stereo not given),> 1 mg/kg,–,–,> 1000 nM,–,> 40 mg/kg,> 40 mg/kg,70%,2,–,–
CCN(CC)CCNC(=O)c1cc(Cl)c(N)cc1OCC(O)CO (stereo not given),> 3 mg/kg,–,–,> 1000 nM,–,> 40 mg/kg,> 40 mg/kg,10%,6.3,–,–
C/C=C/COc1cc(N)c(Cl)cc1C(=O)NCCN(CC)CC,> 3 mg/kg,2.5,–,> 1000 nM,80%,> 40 mg/kg,> 40 mg/kg,90%,0.7,–,–
CCN(CC)CCNC(=O)c1cc(Cl)c(N)cc1OCc1ccccc1,> 1 mg/kg,–,–,> 1000 nM,–,> 40 mg/kg,> 40 mg/kg,–,–,–,–
CCN(CC)CCNC(=O)c1cc(Cl)c(N)cc1OCCO,> 3 mg/kg,3,–,> 1000 nM,76%,> 40 mg/kg,> 40 mg/kg,68%,2.3,–,–
CCN(CC)CCNC(=O)c1cc(Cl)c(N)cc1OCCC1(C)OCCO1,> 3 mg/kg,–,–,> 1000 nM,–,> 40 mg/kg,> 40 mg/kg,80%,1.3,–,–
CCN(CC)CCNC(=O)c1cc(Cl)c(N)cc1OCC1=NCCN1,> 3 mg/kg,1.5,–,> 1000 nM,88%,> 40 mg/kg,> 40 mg/kg,86%,1,–,–
CCN(CC)CCNC(=O)c1cc(Cl)c(N)cc1OCC(=O)OC,> 3 mg/kg,–,–,> 1000 nM,–,> 40 mg/kg,> 40 mg/kg,30%,5,–,–
CCN(CC)CCN(C)C(=O)c1cc(Cl)c(N)cc1O.Cl,> 3 mg/kg,–,–,> 1000 nM,–,> 40 mg/kg,> 40 mg/kg,30%,5,–,–
CCN(CC)CCNC(=O)c1cc(Cl)c(N)cc1OC[C@@H](C)O (stereo in doubt; 8f),> 3 mg/kg,–,–,–,–,> 40 mg/kg,> 40 mg/kg,–,–,–,–
CCN(CC)CCNC(=O)c1cc(Cl)c(N)cc1OCC1CO1 (stereo not given),> 3 mg/kg,–,–,> 1000 nM,–,> 40 mg/kg,> 40 mg/kg,44%,4.7,–,–
CCN(CC)CCNC(=O)c1cc(Cl)c(N)cc1OC(C)C(C)O (stereo in doubt; 8h),> 3 mg/kg,–,–,–,–,> 40 mg/kg,> 40 mg/kg,–,–,–,–
CCN(CC)CCNC(=O)c1cc(Cl)c(N)cc1OCC(O)COC (stereo not given),> 3 mg/kg,–,–,> 1000 nM,–,> 40 mg/kg,> 40 mg/kg,54%,3.3,–,–
CCN1CCCNC(=O)c2cc(Cl)c(N)cc2OCCOCC1,> 3 mg/kg,–,–,> 1000 nM,–,> 40 mg/kg,–,0%,11.7,–,–
